# Reference: ChEMBL document CHEMBL1828552, “Synthesis and studies of novel 2-(4-cyano-3-trifluoromethylphenyl amino)-4-(quinoline-4-yloxy)-6-(piperazinyl/piperidinyl)-s-triazines as potential antimicrobial, antimycobacterial and anticancer agents” (2011)
# System: Aspergillus niger
# Assay: Antifungal activity against 10^5 CFU/mL Aspergillus niger MTCC 282 after 48 hrs by disc diffusion technique
# Assay type: functional
# Conditions: not given
row,Compound,inhibition zone (IZ) [mm]
1,N#Cc1ccc(Nc2nc(Oc3ccnc4ccccc34)nc(N3CCN(c4cccc(Cl)c4Cl)CC3)n2)cc1C(F)(F)F,24

# System: Aspergillus clavatus
# Assay: Antifungal activity against 10^5 CFU/mL Aspergillus clavatus MTCC 1323 after 48 hrs by disc diffusion technique
# Assay type: functional
# Conditions: not given
row,Compound,inhibition zone (IZ) [mm]
1,N#Cc1ccc(Nc2nc(Oc3ccnc4ccccc34)nc(N3CCN(c4cccc(Cl)c4Cl)CC3)n2)cc1C(F)(F)F,21

# System: Klebsiella pneumoniae
# Assay: Antibacterial activity against 10^5 CFU/mL Klebsiella pneumoniae MTCC 109 after 24 hrs by agar streak dilution method
# Assay type: functional
# Conditions: MTCC 109, 24 h
# Outline: (§1)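 Agar streak dilution. Stock 100 µg/mL in DMSO; graded amounts were mixed into molten nutrient agar and poured at 4–5 mm depth. Plates carried serial dilutions over […]. About 10⁵ CFU/mL of each bacterium was applied, and plates were incubated at 37 ± 1 °C for 24 h. MIC was read from the dilution series.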
row,Compound,MIC [µg/mL]
1,N#Cc1ccc(Nc2nc(Oc3ccnc4ccccc34)nc(N3CCN(c4cccc(Cl)c4Cl)CC3)n2)cc1C(F)(F)F,12.5

# System: Aspergillus fumigatus
# Assay: Antifungal activity against 10^5 CFU/mL Aspergillus fumigatus MTCC 343 after 48 hrs by disc diffusion technique
# Assay type: functional
# Conditions: not given
row,Compound,inhibition zone (IZ) [mm]
1,N#Cc1ccc(Nc2nc(Oc3ccnc4ccccc34)nc(N3CCN(c4cccc(Cl)c4Cl)CC3)n2)cc1C(F)(F)F,25

# System: Staphylococcus aureus
# Assay: Antibacterial activity against 10^5 CFU/mL Staphylococcus aureus MTCC 96 after 24 hrs by disc diffusion technique
# Assay type: functional
# Conditions: not given
# Outline: (§2)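 Disc diffusion on Mueller–Hinton agar poured 5 mm deep. The surface was swabbed with a 10⁵ CFU/mL […] suspension. Filter-paper discs 6.25 mm in diameter were soaked in compound in DMSO and placed on the agar. Plates were incubated 24 h at 37 ± 1 °C, and the inhibition zone was measured in mm. A DMSO disc served as blank.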
row,Compound,inhibition zone (IZ) [mm]
1,N#Cc1ccc(Nc2nc(Oc3ccnc4ccccc34)nc(N3CCN(c4cccc(Cl)c4Cl)CC3)n2)cc1C(F)(F)F,28

# System: Proteus vulgaris
# Assay: Antibacterial activity against 10^5 CFU/mL Proteus vulgaris MTCC 1771 after 24 hrs by agar streak dilution method
# Assay type: functional
# Conditions: MTCC 1771, 24 h
# Outline: as §1
row,Compound,MIC [µg/mL]
1,N#Cc1ccc(Nc2nc(Oc3ccnc4ccccc34)nc(N3CCN(c4cccc(Cl)c4Cl)CC3)n2)cc1C(F)(F)F,12.5

# System: Shigella flexneri
# Assay: Antibacterial activity against 10^5 CFU/mL Shigella flexneri MTCC 1457 after 24 hrs by agar streak dilution method
# Assay type: functional
# Conditions: MTCC 1457, 24 h
# Outline: as §1
row,Compound,MIC [µg/mL]
1,N#Cc1ccc(Nc2nc(Oc3ccnc4ccccc34)nc(N3CCN(c4cccc(Cl)c4Cl)CC3)n2)cc1C(F)(F)F,12.5

# System: Pseudomonas aeruginosa
# Assay: Antibacterial activity against 10^5 CFU/mL Pseudomonas aeruginosa MTCC 741 after 24 hrs by disc diffusion technique
# Assay type: functional
# Conditions: not given
# Outline: as §2
row,Compound,inhibition zone (IZ) [mm]
1,N#Cc1ccc(Nc2nc(Oc3ccnc4ccccc34)nc(N3CCN(c4cccc(Cl)c4Cl)CC3)n2)cc1C(F)(F)F,23

# System: Aspergillus fumigatus
# Assay: Antifungal activity against 10^5 CFU/mL Aspergillus fumigatus MTCC 343 after 48 hrs by agar streak dilution method
# Assay type: functional
# Conditions: MTCC 343, 48 h
# Outline: (§3)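 Agar streak dilution for fungi. Stock 100 µg/mL in DMSO; graded amounts were mixed into molten Sabouraud dextrose agar and poured at 4–5 mm depth. Serial dilutions ran over […]. About 10⁵ CFU/mL inoculum was applied, with incubation at 37 ± 1 °C for 48 h. MIC was read from the dilution series.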
row,Compound,MIC [µg/mL]
1,N#Cc1ccc(Nc2nc(Oc3ccnc4ccccc34)nc(N3CCN(c4cccc(Cl)c4Cl)CC3)n2)cc1C(F)(F)F,25

# System: Salmonella typhi
# Assay: Antibacterial activity against 10^5 CFU/mL Salmonella typhi MTCC 733 after 24 hrs by agar streak dilution method
# Assay type: functional, Salmonella enterica subsp. enterica serovar Typhi
# Conditions: Salmonella enterica, MTCC 733, 24 h
row,Compound,MIC [µg/mL]
1,N#Cc1ccc(Nc2nc(Oc3ccnc4ccccc34)nc(N3CCN(c4cccc(Cl)c4Cl)CC3)n2)cc1C(F)(F)F,12.5

# System: DU-145
# Assay: Cytotoxicity against […] human DU145 cells after 48 hrs by SRB assay
# Assay type: functional
# Conditions: DU-145, 48 h
# Outline: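 SRB assay in DU-145 cells grown in RPMI 1640 with 10% FBS and 2 mM L-glutamine. Cells were plated and held 24 h before addition of four 10-fold concentrations. After 48 h, cells were TCA-fixed, stained with 0.4% SRB and read at 540 nm. GI50, TGI and LC50 were derived against time-zero and control wells; each value is the mean of three experiments.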
Compound,GI50 [µM],LC50 (concentration giving 50% net cell kill relative to time zero) [µM],TGI [µM]
N#Cc1ccc(Nc2nc(Oc3ccnc4ccccc34)nc(N3CCN(c4cccc(Cl)c4Cl)CC3)n2)cc1C(F)(F)F,> 100,> 100,> 100

# System: Bacillus cereus
# Assay: Antibacterial activity against 10^5 CFU/mL Bacillus cereus MTCC 619 after 24 hrs by disc diffusion technique
# Assay type: functional
# Conditions: not given
# Outline: as §2
row,Compound,inhibition zone (IZ) [mm]
1,N#Cc1ccc(Nc2nc(Oc3ccnc4ccccc34)nc(N3CCN(c4cccc(Cl)c4Cl)CC3)n2)cc1C(F)(F)F,28

# System: Aspergillus clavatus
# Assay: Antifungal activity against 10^5 CFU/mL Aspergillus clavatus MTCC 1323 after 48 hrs by agar streak dilution method
# Assay type: functional
# Conditions: MTCC 1323, 48 h
# Outline: as §3
row,Compound,MIC [µg/mL]
1,N#Cc1ccc(Nc2nc(Oc3ccnc4ccccc34)nc(N3CCN(c4cccc(Cl)c4Cl)CC3)n2)cc1C(F)(F)F,50

# System: Shigella flexneri
# Assay: Antibacterial activity against 10^5 CFU/mL Shigella flexneri MTCC 1457 after 24 hrs by disc diffusion technique
# Assay type: functional
# Conditions: not given
# Outline: as §2
row,Compound,inhibition zone (IZ) [mm]
1,N#Cc1ccc(Nc2nc(Oc3ccnc4ccccc34)nc(N3CCN(c4cccc(Cl)c4Cl)CC3)n2)cc1C(F)(F)F,24

# System: Escherichia coli
# Assay: Antibacterial activity against 10^5 CFU/mL Escherichia coli MTCC 739 after 24 hrs by agar streak dilution method
# Assay type: functional
# Conditions: MTCC 739, 24 h
# Outline: as §1
row,Compound,MIC [µg/mL]
1,N#Cc1ccc(Nc2nc(Oc3ccnc4ccccc34)nc(N3CCN(c4cccc(Cl)c4Cl)CC3)n2)cc1C(F)(F)F,50

# System: Candida albicans
# Assay: Antifungal activity against 10^5 CFU/mL Candida albicans MTCC 183 after 48 hrs by disc diffusion technique
# Assay type: functional
# Conditions: not given
row,Compound,inhibition zone (IZ) [mm]
1,N#Cc1ccc(Nc2nc(Oc3ccnc4ccccc34)nc(N3CCN(c4cccc(Cl)c4Cl)CC3)n2)cc1C(F)(F)F,23

# System: Escherichia coli
# Assay: Antibacterial activity against 10^5 CFU/mL Escherichia coli MTCC 739 after 24 hrs by disc diffusion technique
# Assay type: functional
# Conditions: not given
# Outline: as §2
row,Compound,inhibition zone (IZ) [mm]
1,N#Cc1ccc(Nc2nc(Oc3ccnc4ccccc34)nc(N3CCN(c4cccc(Cl)c4Cl)CC3)n2)cc1C(F)(F)F,23

# System: Aspergillus niger
# Assay: Antifungal activity against 10^5 CFU/mL Aspergillus niger MTCC 282 after 48 hrs by agar streak dilution method
# Assay type: functional
# Conditions: MTCC 282, 48 h
# Outline: as §3
row,Compound,MIC [µg/mL]
1,N#Cc1ccc(Nc2nc(Oc3ccnc4ccccc34)nc(N3CCN(c4cccc(Cl)c4Cl)CC3)n2)cc1C(F)(F)F,25

# System: Salmonella typhi
# Assay: Antibacterial activity against 10^5 CFU/mL Salmonella typhi MTCC 733 after 24 hrs by disc diffusion technique
# Assay type: functional, Salmonella enterica subsp. enterica serovar Typhi
# Conditions: not given
# Outline: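 Disc diffusion. Mueller-Hinton agar autoclaved 120 °C 30 min, poured 5 mm deep. Surface swabbed with 10⁵ CFU/mL suspension […]. 6.25 mm filter-paper discs soaked in compound in DMSO; DMSO-only disc as blank. Incubated 37 ± 1 °C, 24 h for bacteria or 48 h for fungi. Ciprofloxacin and ketoconazole discs as reference drugs. Inhibition zone measured in mm.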
row,Compound,inhibition zone (IZ) [mm]
1,N#Cc1ccc(Nc2nc(Oc3ccnc4ccccc34)nc(N3CCN(c4cccc(Cl)c4Cl)CC3)n2)cc1C(F)(F)F,25

# System: Proteus vulgaris
# Assay: Antibacterial activity against 10^5 CFU/mL Proteus vulgaris MTCC 1771 after 24 hrs by disc diffusion technique
# Assay type: functional
# Conditions: not given
# Outline: as §2
row,Compound,inhibition zone (IZ) [mm]
1,N#Cc1ccc(Nc2nc(Oc3ccnc4ccccc34)nc(N3CCN(c4cccc(Cl)c4Cl)CC3)n2)cc1C(F)(F)F,25

# System: Candida albicans
# Assay: Antifungal activity against 10^5 CFU/mL Candida albicans MTCC 183 after 48 hrs by agar streak dilution method
# Assay type: functional
# Conditions: MTCC 183, 48 h
# Outline: as §3
row,Compound,MIC [µg/mL]
1,N#Cc1ccc(Nc2nc(Oc3ccnc4ccccc34)nc(N3CCN(c4cccc(Cl)c4Cl)CC3)n2)cc1C(F)(F)F,50

# System: Klebsiella pneumoniae
# Assay: Antibacterial activity against 10^5 CFU/mL Klebsiella pneumoniae MTCC 109 after 24 hrs by disc diffusion technique
# Assay type: functional
# Conditions: not given
# Outline: as §2
row,Compound,inhibition zone (IZ) [mm]
1,N#Cc1ccc(Nc2nc(Oc3ccnc4ccccc34)nc(N3CCN(c4cccc(Cl)c4Cl)CC3)n2)cc1C(F)(F)F,24

# System: Pseudomonas aeruginosa
# Assay: Antibacterial activity against 10^5 CFU/mL Pseudomonas aeruginosa MTCC 741 after 24 hrs by agar streak dilution method
# Assay type: functional
# Conditions: MTCC 741, 24 h
# Outline: as §1
row,Compound,MIC [µg/mL]
1,N#Cc1ccc(Nc2nc(Oc3ccnc4ccccc34)nc(N3CCN(c4cccc(Cl)c4Cl)CC3)n2)cc1C(F)(F)F,25

# System: Staphylococcus aureus
# Assay: Antibacterial activity against 10^5 CFU/mL Staphylococcus aureus MTCC 96 after 24 hrs by agar streak dilution method
# Assay type: functional
# Conditions: MTCC 96, 24 h
# Outline: as §1
row,Compound,MIC [µg/mL]
1,N#Cc1ccc(Nc2nc(Oc3ccnc4ccccc34)nc(N3CCN(c4cccc(Cl)c4Cl)CC3)n2)cc1C(F)(F)F,6.25

# System: Bacillus cereus
# Assay: Antibacterial activity against 10^5 CFU/mL Bacillus cereus MTCC 619 after 24 hrs by agar streak dilution method
# Assay type: functional
# Conditions: MTCC 619, 24 h
# Outline: as §1
row,Compound,MIC [µg/mL]
1,N#Cc1ccc(Nc2nc(Oc3ccnc4ccccc34)nc(N3CCN(c4cccc(Cl)c4Cl)CC3)n2)cc1C(F)(F)F,6.25
